Series [1] can be described thus: Selectivity index, ratio of CC50 for human HuH7 cells to EC50 for West Nile virus infected in human HuH7 cells. The format is toxicity, cell-based, Huh-7. Conditions: read-out: Ratio CC50/EC50. The method, boiled down: (§1)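 Huh-7 cells (10^4/well) in DMEM + 10% FBS, overnight at 37 °C, then infected with WNV (MOI 0.1) plus compound, triplicate, 48 h. Pooled supernatant plaque-titrated on Vero E6 (10^-2 to 10^-7, 3 days, crystal violet), giving EC50 by nonlinear fit. Viability of the same infected cells by CellTiter-Glo luminescence gave CC50. Reference inhibitor also assayed.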

Series [2] deals with West Nile virus. Kind of series: Inhibition of West Nile virus NS2B-NS3 protease using 2-Abz-Gly-Leu-Lys-Arg-Gly-Gly-[…]-Tyr-NH2 as substrate at 50 uM preincubated with protein for 15 mins followed by substrate addition measured for 15 mins by FRET assay. An outline of the steps:
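Linked WNV NS2B-NS3 protease (150 nM) was preincubated 15 min with inhibitor (50 μM final) in 50 mM Tris-HCl pH 9, 10% ethylene glycol, 0.0016% Brij 58. […] Percent inhibition was taken from the slope relative to the no-inhibitor control, in triplicate.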

Series [3] is described as follows: Inhibition of West Nile virus NS2B-NS3 protease using 2-Abz-Gly-Leu-Lys-Arg-Gly-Gly-[…]-Tyr-NH2 as substrate preincubated with protein for 15 mins followed by substrate addition measured for 15 mins by FRET assay. The method, boiled down: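 WNV NS2B-NS3 linked construct at 75 nM (40 nM in one case) in pH 9 Tris buffer, preincubated 15 min with eight inhibitor concentrations (ranges 0–1 up to 0–50 μM). Substrate was 50 μM, with FRET readout over 15 min. IC50 was fitted from triplicates.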

Series [4] can be described thus: Half life in Sprague-Dawley rat liver microsomes incubated for 30 mins by UV-HPLC method. The format is ADME. The method, boiled down: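 Pooled male rat liver microsomes (0.2 mg/mL protein) with NADPH (10 mM) in DPBS were preincubated 15 min at 37 °C. Compound (100 μM) was added and incubated at 37 °C; aliquots were taken at 0, 2, 5, 10, 20 and 30 min. Samples were quenched with equal-volume acetonitrile, chilled and centrifuged, and parent remaining was quantified by RP-HPLC UV against reference peak areas. Testosterone served as positive control.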
In general terms: Liver microsomes are a subcellular fraction often used to study metabolism.

For series [5], the target named is Prothrombin (Homo sapiens) (UniProt P00734). As to the kind of experiment: Inhibition of thrombin (unknown origin) using Boc-Val-Pro-Arg-AMC as substrate at 25 uM preincubated with protein for 15 mins followed by substrate addition measured for 10 mins by continuous fluorimetric assay relative to control.
Series [6] relates to West Nile virus. As to the kind of experiment: Antiviral activity against West Nile virus infected in human HuH7 cells after 3 days by virus yield reduction assay. Conditions: Huh-7, 72 h. In kind it is functional, organism-based.
The nature of series [7]: Inhibition of Dengue virus serotype-2 NS2B-NS3 protease using 2-Abz-Nle-Lys-Arg-Arg-Ser-(3-NO2)-Tyr-NH2 as substrate preincubated with protein for 15 mins followed by substrate addition measured for 15 mins by FRET assay. Also noted: species or system dengue virus type 2. An outline of the steps: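 DENV-2 NS2B-NS3 linked construct at 30 nM (15 nM in some cases), same pH 9 Tris buffer, 15 min preincubation and FRET read-out. Eight inhibitor concentrations spanned 0–1, 0–2, 0–6 or 0–50 μM, with substrate at 50 μM. IC50 was fitted from triplicates.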

Series [8] is described as follows: Selectivity index, ratio of CC50 for African green monkey Vero cells to EC50 for Dengue virus serotype-2 infected in African green monkey Vero cells. Conditions: read-out: Ratio CC50/EC50. The format is toxicity, cell-based.
In series [9] the test system is West Nile virus. Kind of series: Inhibition of West Nile virus NS2B-NS3 protease at 0 to 48 uM incubated for 1 hr by tryptophan quenching assay.
Series [10] concerns dengue virus type 2. Kind of series: Inhibition of Dengue virus serotype-2 NS2B-NS3 protease at 0 to 48 uM incubated for 1 hr by tryptophan quenching assay.
Another series deals with Trypsin (Homo sapiens) (UniProt P07477+P07478+P35030). As to the kind of experiment: Inhibition of trypsin (unknown origin) using Boc-Val-Pro-Arg-AMC as substrate at 25 uM preincubated with protein for 15 mins followed by substrate addition by continuous fluorimetric assay relative to control.
Series [11] has as its system dengue virus type 2. As to the kind of experiment: Potency index, ratio of EC50 for relative to Bz-Lys-Arg-Phg-NH2 to EC50 for test compound for antiviral activity against Dengue virus serotype-2 infected in African green monkey Vero cells after 7 days by virus yield reduction assay. The format is functional. The method, boiled down:
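Huh-7 cells (10^4/well) in DMEM + 10% FBS, held overnight at 37 °C, then infected with DENV-2 (MOI 1) with nontoxic compound concentrations. Each concentration in triplicate, 48 h at 37 °C, then supernatants pooled. Titres by plaque assay on Vero E6 (10^-1 to 10^-6 dilutions, 1 h adsorption, 7 days, formaldehyde fix, crystal violet, plaque count). EC50 from nonlinear dose-response fit; reference inhibitor also assayed.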

The nature of series [12]: Permeability of compound after 5 hrs by PAMPA. In kind it is ADME. Conditions: read-out: permeability. The method, boiled down:
(§2)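 Precoated PAMPA plates were equilibrated 1 h at room temperature. Donor wells received 200 μM compound in PBS, in triplicate, and acceptor wells received PBS. After 5 h at room temperature, donor and acceptor concentrations were quantified by RP-HPLC UV at 254 nm against six-point calibration curves (10–200 μM). Pe and mass retention were calculated by literature formulas.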
(In PAMPA a lipid-coated filter parts donor from acceptor wells.)

Series [13] relates to West Nile virus. Kind of series: Potency index, ratio of EC50 for relative to Bz-Lys-Arg-Phg-NH2 to EC50 for test compound for antiviral activity against West Nile virus infected in human HuH7 cells after 3 days by virus yield reduction assay. The format is functional, Huh-7. An outline of the steps: as §1
Series [14] in a line: Retention time of compound by RP-HPLC analysis. In kind it is physicochemical.
Series [15] can be described thus: Permeability of compound assessed as compound mass retention after 5 hrs by PAMPA. The format is ADME. An outline of the steps:
as §2

A short description of series [16]: Cytotoxicity against human HuH7 cells infected with Dengue virus serotype-2 assessed as cell viability after 48 hrs by Cell-Titer-Glo luminescent viability assay. In kind it is cell-based, Huh-7. An outline of the steps:
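Huh-7 cells (10^4/well) were seeded in DMEM + 10% FBS overnight, then infected with WT DENV-2 (MOI 1) in the presence of compound, triplicate per concentration. After 48 h at 37 °C, medium was replaced with fresh DMEM and viability was read by CellTiter-Glo luminescence. CC50 was determined.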

The nature of series [17]: Cytotoxicity against human HuH7 cells infected with West Nile virus assessed as cell viability after 48 hrs by Cell-Titer-Glo luminescent viability assay. The format is cell-based, Huh-7. The method, boiled down: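 Huh-7 cells (10^4/well, DMEM + 10% FBS, overnight) were infected with WT WNV (MOI 0.1) alongside compound, each concentration in triplicate. After 48 h at 37 °C, fresh DMEM was added and viability was measured by CellTiter-Glo luminescence. CC50 was determined.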

The test system of series [18] is dengue virus type 2. As to the kind of experiment: Antiviral activity against Dengue virus serotype-2 infected in African green monkey Vero cells after 7 days by virus yield reduction assay. In kind it is functional, organism-based.

pEC50, pIC50: −log10 of the molar value. Calls of active or inactive are those of the source. No cut-off for these calls is given here.

By inhibition is commonly meant the relative decrease from the control value, in per cent. Broadly, the pIC50 is the IC50 on a negative log10 scale, so that one unit is a factor of ten. Broadly, the half-life is the time in which the quantity being followed falls by half. As a reminder, the pEC50 is the EC50 on a negative log10 scale, so that one unit is a factor of ten. What is called CC50 is the concentration giving 50% cytotoxicity.

On to `COc1cccc(COc2ccc([C@@H](NC(=O)[C@H](CCCCN)NC(=O)[C@H](CCCNC(=N)N)NC(=O)c3ccc(-c4cccs4)s3)C(N)=O)cc2)c1`, for which the selectivity ratio in series [1] is more than 7; in [8] it was more than 25. In addition, the inhibition with West Nile virus [2] worked out at 100%. Also, the pIC50 in [3] was 6.25; in [7], 6.75. In [4], this compound gave a half-life of 2.92 h. Also, the inhibition entry (in series [5]; on Trypsin (Homo sapiens)) was “inactive” in each case. For the same compound, the negative-log EC50 (pEC50) was 4.81 in the series on West Nile virus [6] and 5.47 in the series with dengue virus type 2 [18]. Moreover, the inhibition result in the series on West Nile virus [9] and in the series with dengue virus type 2 [10] was “Active” each time. Besides, the results for the “Ratio EC50” value in the series on dengue virus type 2 [11] and in the series with West Nile virus [13] were 25 and 7, respectively. Besides, in series [12], the Papp at 5 h worked out at 0.65 ×10⁻⁶ cm/s. The same compound displayed a Retention_time in series [14] of 3.28 min. Further, the permeability in [15] is 1.15%. The CC50 at 48 h in series [16] and in [17] was more than 100 µM each time.

The record behind these values is ChEMBL document CHEMBL3739314, “Discovery of Nanomolar Dengue and West Nile Virus Protease Inhibitors Containing a 4-Benzyloxyphenylglycine Residue” (J Med Chem, 2015).
